The nature of assay [1]: Activity against metalloenzyme Ribonucleoside diphosphate reductase was evaluated from a subcutaneously growing murine tumor (sarcoma 180) implanted in B6D2F3 male mice at 0.00033 conc. In short, it runs like this: (§1)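 RdR from excised subcutaneous sarcoma 180 tumors in male B6D2F3 mice; chelators supplied in DMF. Enzyme-started at 37 °C, stopped by boiling at 0, 10, 20 min. Cytidine/deoxycytidine separated by cellulose TLC, radioactivity scanned. Protein by BSA-standard method.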

The nature of assay [2]: Activity against metalloenzyme Ribonucleoside diphosphate reductase was evaluated from a subcutaneously growing murine tumor (sarcoma 180) implanted in B6D2F3 male mice at 0.0033 conc. In short, it runs like this:
as §1

A short description of assay [3]: Inhibition of metalloenzyme Ribonucleoside diphosphate reductase. On the set-up: concentration or dose not given beside the values. Particulars: concentration not given here. In short, it runs like this:
as §1

Assay [4] is described as follows: Activity against metalloenzyme Ribonucleoside diphosphate reductase was evaluated from a subcutaneously growing murine tumor (sarcoma 180) implanted in B6D2F3 male mice at 0.033 conc. In short, it runs like this:
as §1

Assay [5] can be described thus: (§2) Activity against metalloenzyme Ribonucleoside diphosphate reductase was evaluated from a subcutaneously growing murine tumor (sarcoma 180) implanted in B6D2F3 male mice, in reference to hydroxy-urea at 0.1 conc.
A short description of assay [6]: (§3) Activity against metalloenzyme Ribonucleoside diphosphate reductase was evaluated from a subcutaneously growing murine tumor (sarcoma 180) implanted in B6D2F3 male mice at 0.01 conc. In short, it runs like this: as §1
Assay [7] is described as follows: (§4) Activity against metalloenzyme Ribonucleoside diphosphate reductase was evaluated from a subcutaneously growing murine tumor (sarcoma 180) implanted in B6D2F3 male mice at 0.1 conc. In short, it runs like this:
as §1

The nature of assay [8]: Activity against metalloenzyme Ribonucleoside diphosphate reductase was evaluated from a subcutaneously growing murine tumor (sarcoma 180) implanted in B6D2F3 male mice at 1.0 conc. In short, it runs like this: as §1
A short description of assay [9]: as §3. In short, it runs like this:
as §1
This is another data set of the same source.

Assay [10] in a line: Activity against metalloenzyme Ribonucleoside diphosphate reductase was evaluated from a subcutaneously growing murine tumor (sarcoma 180) implanted in B6D2F3 male mice, in reference to hydroxy-urea at 0.007 conc.
The nature of assay [11]: as §4. In short, it runs like this:
as §1
This is another data set of the same source.

Assay [12] can be described thus: as §2. The source holds these as a separate data set.
Assay [13] in a line: Activity against metalloenzyme Ribonucleoside diphosphate reductase was evaluated from a subcutaneously growing murine tumor (sarcoma 180) implanted in B6D2F3 male mice, in reference to hydroxy-urea at 0.033 conc.
A short description of assay [14]: Activity against metalloenzyme Ribonucleoside diphosphate reductase was evaluated from a subcutaneously growing murine tumor (sarcoma 180) implanted in B6D2F3 male mice at 0.0002 conc. In short, it runs like this: as §1
Assay [15] can be described thus: Activity against metalloenzyme Ribonucleoside diphosphate reductase was evaluated from a subcutaneously growing murine tumor (sarcoma 180) implanted in B6D2F3 male mice at 0.027 conc. In short, it runs like this: as §1
A short description of assay [16]: Activity against metalloenzyme Ribonucleoside diphosphate reductase was evaluated from a subcutaneously growing murine tumor (sarcoma 180) implanted in B6D2F3 male mice at 0.002 conc. In short, it runs like this:
as §1

A short description of assay [17]: Activity against metalloenzyme Ribonucleoside diphosphate reductase was evaluated from a subcutaneously growing murine tumor (sarcoma 180) implanted in B6D2F3 male mice at 0.02 conc. In short, it runs like this:
as §1

These results are taken from ChEMBL document CHEMBL1132415, “Domain-structured N1,N2-derivatized hydrazines as inhibitors of ribonucleoside diphosphate reductase: redox-cycling considerations” (J Med Chem, 1999).

As to `Oc1c(Cl)cc(Cl)cc1/C=N/Nc1ccccn1`, the inhibition in [1] was found to be 12%; in assay [2], 34%; in assay [3] it was 82%; in [4] it was 65%.
As to “Copper(II)-Chelate of 1-[Pyridoxylidene]-2-[2'-pyrimidyl]-hydrazine Sulfate”, the inhibition in assay [5] came out at 37%; in assay [3] it was 73%; in assay [6], 38%; in assay [7], 78%; in [8], 86%.
For the molecule `Cc1ncc(CO)c(/C=N/Nc2ccccn2)c1O`, the inhibition was found to be 72% in assay [9] and 15% in assay [10].
Regarding “1:2 Copper(II):1-[5'-Bromosalicylidene]-2-[N-(ethoxy-carbonylmethyl)isonicotinoyl]hydrazine Sulfate Complex”, the inhibition in [9] came out at 35%; in [3], 72%; in [7], 64%; in assay [8], 71%.
Take `COc1ccc(COC(=O)N/N=C/c2c(CO)cnc(C)c2O)cc1`: in assay [9], the inhibition was 0%.
For the molecule `CCOC(=O)C[n+]1cc(CO)c(/C=N/Nc2ccccn2)c(O)c1C`, in assay [3], the inhibition stood at 15%.
Regarding `Cc1c(O)c(/C=N/NC(=O)c2cc[n+](C)cc2)c(CO)c[n+]1C`, in assay [9], the inhibition came out at 0%.
Consider `Cc1ncc(CO)c(/C=N/Nc2nc(Cl)c(Cl)c(Cl)c2Cl)c1O`, for which the inhibition in assay [9] was 25%; in [3] it was 72%; in [11] it was 18%; in assay [8], 43%.
Take `Cc1ncc(CO)c(/C=N/Nc2ncccn2)c1O`: the inhibition in assay [3] and in [8] was 78% in each case.
With `CC(=O)OCc1cnc(C)c(OC(C)=O)c1/C=N/Nc1ccccn1`, the inhibition in assay [12] came out at 37%; in assay [5], 37%; in [6] it was 31%; in [7] it was 68%; in [11], 68%.
As for `C[n+]1ccccc1N/N=C/c1cc(Cl)cc(Cl)c1O`, the inhibition amounted to 8% in assay [1], 34% in [2], 82% in [13] and 58% in assay [4].
On to `Cc1ncc(CO)c(/C=N/NC(=O)c2ccnc3ccccc23)c1O`, for which the inhibition came to 11% in assay [14], 81% in assay [3] and 63% in assay [15].
As for `C[n+]1ccc(C(=O)N/N=C/c2cc(Cl)cc(Cl)c2O)cc1`, in assay [9], the inhibition amounted to 0%.
`CCOC(=O)C[n+]1ccc(C(=O)N/N=C/c2cc(Cl)ccc2O)cc1`: the inhibition turned out to be 18% in assay [14], 10% in assay [16], 81% in [3] and 77% in assay [17].
The molecule `CC(=O)OCc1cnc(C)c(O)c1/C=N/Nc1ncccn1` had an inhibition in assay [6] of 30%.
In turn, `Cc1ncc(CO)c(/C=N/NC(=O)c2cc[n+](C)cc2)c1O` came in with an inhibition in assay [9] of 0%.
`Cc1cc(O)nc(N/N=C/c2c(CO)cnc(C)c2O)n1`: the figures for the inhibition in [3] and in assay [8] were 15% and 0%, respectively.
Consider “1:2 Copper(II):1-[5'-Bromosalicylidene]-2-[isonicotinoyl]-hydrazine Formate Complex”, for which the inhibition in assay [9] came to 22%; in assay [3], 73%; in [7] it was 28%; in [8], 59%.
Molecule `Cc1ncc(CO)c(/C=N/Nc2nnc(N/N=C/c3c(CO)cnc(C)c3O)c3ccccc23)c1O` showed an inhibition in [6] of 0%.
For the molecule `Cc1ncc(CO)c(/C=N/Nc2ncc(Cl)cc2Cl)c1O`, the inhibition in assay [9] was found to be 79%; in [3], 72%; in assay [6], 78%; in [8], 83%.
Regarding `Cc1c(O)c(/C=N/N=c2\ccccn2C)c(CO)c[n+]1C`, the inhibition in [9] was 0%; in assay [3] it was 81%.
For `Cc1ncc(CO)c(/C=N/CC/N=C/c2c(CO)cnc(C)c2O)c1O`, the inhibition in assay [6] turned out to be 0%.
With `CC(=O)OCc1cnc(C)c(OC(C)=O)c1/C=N/Nc1ncccn1`, the inhibition in assay [9] was found to be 24%; in [12], 37%; in [3] it was 73%; in [11] it was 43%; in assay [8] it was 79%.
Turning to `Cc1ncc(CO)c(/C=N/Nc2[nH]cnc3ncnc2-3)c1O`, the inhibition in assay [1] was 18%; in assay [2], 21%; in assay [3], 81%; in assay [4], 72%.
Regarding `Cc1c(O)c(/C=N/Nc2ncccn2)c(CO)c[n+]1C`, in assay [3], the inhibition is 15%.
As for “Copper(II) Chelate of 1-[Pyridoxylidene]-2-[5'-chloro-2'-pyridyl]hydrazine Sulfate”, the inhibition in [3] stood at 81%; in assay [6] it was 27%; in assay [7] it was 65%; in assay [8], 82%.
The corresponding values for “Copper(II) Chelate of 1-[Pyridoxylidene]-2-[3',5'-chloro-2'-pyridyl]hydrazine Sulfate” are 81%, 37%, 83% and 85%.
Take `Oc1ccc(Br)cc1/C=N/Nc1ccccn1`: the inhibition in assay [9] came out at 0%.
Take `CCOC(=O)C[n+]1cc(CO)c(/C=N/Nc2ncccn2)c(O)c1C`: the inhibition stood at 79% in assay [9], 72% in assay [3], 76% in assay [7] and 79% in assay [8].
As to `CCOC(=O)C[n+]1ccc(C(=O)N/N=C/c2cc(Br)ccc2O)cc1`, the inhibition in assay [9] was determined as 0%; in [3], 81%.
